From ChEMBL document CHEMBL3425408, “Design, synthesis, in vitro, and in vivo anticancer and antiangiogenic activity of novel 3-arylaminobenzofuran derivatives targeting the colchicine site on tubulin” (J Med Chem, 2015)
The source made the active and inactive calls. The calls are words filed in the database; no cut-off is given here.

Columns and labels:
Tubulin (Bos taurus) = Tubulin (Bos taurus) (UniProt Q6B856+Q862L2+Q862F3); assay: Displacement of [3H]colchicine from bovine brain tubulin at 5 uM after 20 mins by scintillation counting analysis
Method in brief: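 Reaction mixtures held 1 μM tubulin, 5 μM [3H]colchicine and 5 μM test compound. Inhibition of radiolabelled colchicine binding was reported as percent inhibition.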

HeLa [1] = assay: Induction of apoptosis in human HeLa cells assessed as caspase 3 activation after 24 to 48 hrs by Western blot analysis; format: functional, cell-based
Method in brief: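 HeLa lysates prepared after the indicated times. 10 μg protein separated by SDS-PAGE on PVDF blots. Primary antibodies (2 h, room temperature) against PARP, caspase-3, cleaved caspase-9, Bcl-2 and Mcl-1, then peroxidase secondary with ECL detection. β-Actin reprobe used as loading control.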

HeLa [2] = assay: Induction of cell cycle arrest in human HeLa cells assessed as increase in cyclin B expression at 250 nM after 24 hrs by Western blot analysis; format: functional, cell-based
Method in brief: (§1)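 HeLa cells treated 24 or 48 h. Lysates cleared at 15000g, and 10 μg protein run on 7.5–15% SDS-PAGE and blotted to PVDF. Membranes blocked in 5% BSA and probed for cyclin B, p-cdc2 Tyr15 and cdc25c, then detected with peroxidase secondary and ECL. Blots stripped and reprobed for β-actin as loading control.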

HeLa [3] = assay: Induction of apoptosis in human HeLa cells assessed as increase in proportion of cells with depolarized mitochondria after 24 to 48 hrs by JC1 staining based flow cytometry; format: functional, cell-based; details: TDE = time-dependent effect
Method in brief: (§2)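 HeLa cells treated 24 or 48 h, then stained with JC-1. Cells with depolarized mitochondria quantified by flow cytometry. Three independent experiments.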

HeLa [4] = assay: Induction of cell cycle arrest in human HeLa cells assessed as decrease in cyclin B expression at 100 to 250 nM after 48 hrs by Western blot analysis; format: functional, cell-based; method in brief: as §1
[5] = Antiproliferative activity against human RS4:11 cells after 72 hrs by (3-(4,5-dimethylthiazol-2-yl)-2,5-diphenyltetrazolium bromide test; format: functional, cell-based; details: RS4-11, 72 h
Method in brief: (§3)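 Jurkat, RS4;11 and HL-60 cells grown in RPMI-1640; MCF-7, A549, HeLa and HT-29 cells grown in DMEM; both media with 10% FBS and penicillin/streptomycin. 8 × 10^3 cells per well were preincubated 18 h at 37 °C, 5% CO2, then exposed 72 h to a concentration range (DMSO ≤0.25%). Read-out was MTT; IC50 was taken against cells given the maximum DMSO. Mean ± SE of at least three experiments.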

HeLa [6] = assay: Induction of apoptosis in human HeLa cells assessed as caspase 9 activation at 100 to 250 nM by Western blot analysis; details: TDE = time-dependent effect
HeLa [7] = assay: Induction of apoptosis in human HeLa cells assessed as accumulation of annexin-V positive cells after 24 to 48 hrs by annexin-V-FITC/PI based flow cytometry; format: functional, cell-based
Method in brief: (§4)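 HeLa cells treated 24 or 48 h, then double-stained with annexin V-FITC and PI. Surface phosphatidylserine exposure measured by flow cytometry.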

HUVEC = assay: Cytotoxicity against human HUVEC cells after 72 hrs by MTT assay; format: cell-based
Method in brief: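 HUVECs were isolated from umbilical cord veins, kept in M200 with low-serum growth supplement and used at passages 1–6. […] Mean ± SEM of three separate experiments.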

Tubulin = Tubulin (Bos taurus, UniProt Q6B856+Q862L2+Q862F3); assay: Inhibition of bovine brain tubulin assembly after 20 mins incubation by spectrophotometric analysis
Method in brief: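 Bovine brain tubulin (10 μM) was preincubated with varying compound concentrations in glutamate buffer at 30 °C, then chilled to 0 °C. GTP was added to 0.4 mM final and the mixture warmed to 30 °C in cuvettes.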

Jurkat = assay: Antiproliferative activity against human Jurkat cells after 72 hrs by (3-(4,5-dimethylthiazol-2-yl)-2,5-diphenyltetrazolium bromide test; format: functional, cell-based; method in brief: as §3
HeLa [8] = assay: Induction of apoptosis in human HeLa cells assessed as increase in proportion of cells with depolarized mitochondria at 100 to […] by JC1 staining based flow cytometry; format: functional, cell-based; method in brief: as §2
HeLa [9] = assay: Induction of apoptosis in human HeLa cells assessed as increase in Mcl-1 expression at 100 to 250 nM after 24 hrs by Western blotting analysis
HT-29 = assay: Antiproliferative activity against human HT-29 cells after 72 hrs by (3-(4,5-dimethylthiazol-2-yl)-2,5-diphenyltetrazolium bromide test; format: functional, cell-based; details: HT-29, 72 h
HeLa [10] = assay: Induction of cell cycle arrest in human HeLa cells assessed as cell arrest at G2/M phase after 24 hrs by propidium iodide based flow cytometric analysis; format: functional
Method in brief: (§5)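 HeLa or Jurkat cells (5 × 10^5) treated 24 h. Cells fixed in ice-cold 70% ethanol, lysed with RNase A and 0.1% Triton X-100, and stained with propidium iodide. DNA content analyzed by flow cytometry to give cell-cycle phase distribution.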

HeLa [11] = assay: Antiproliferative activity against human HeLa cells after 72 hrs by (3-(4,5-dimethylthiazol-2-yl)-2,5-diphenyltetrazolium bromide test; format: functional, cell-based
HeLa [12] = assay: Induction of cells cycle arrest in human HeLa cells assessed as cell arrest at G2/M phase at > 60 nM after 24 hrs by propidium iodide based flow cytometric analysis; format: functional; method in brief: as §5
HeLa [13] = assay: Induction of apoptosis in human HeLa cells assessed as increase in ROS production at 100 to […] after 24 to 48 hrs by H2-DCFDA based flow cytometry; format: functional, cell-based
Method in brief: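 HeLa cells treated 24 or 48 h, then loaded with H2-DCFDA. ROS measured by flow cytometry. Three independent experiments.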

HeLa [14] = assay: Induction of apoptosis in human HeLa cells assessed as accumulation of annexin-V positive cells after at 100 to […] by annexin-V-FITC/PI based flow cytometry; format: functional, cell-based; details: TDE = time-dependent effect; method in brief: as §4
A549 = assay: Antiproliferative activity against human A549 cells after 72 hrs by (3-(4,5-dimethylthiazol-2-yl)-2,5-diphenyltetrazolium bromide test; format: functional, cell-based; details: A549, 72 h
HeLa [15] = assay: Induction of apoptosis in human HeLa cells assessed as PARP cleavage at 100 to 250 nM after 24 to 48 hrs by Western blot analysis
HeLa [16] = assay: Induction of apoptosis in human HeLa cells assessed as reduction in Bcl2 expression at 100 to 250 nM after 48 hrs by Western blotting analysis
PBL [17] = assay: Cytotoxicity against human PHA-stimulated PBL cells after 72 hrs by MTT assay; format: cell-based
Method in brief: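 PBLs came from healthy donors by Lymphoprep gradient, were washed and left overnight in RPMI-1640 with 10% FBS. Nonadherent cells at 5 × 10^5 cells/mL were stimulated with 2.5 μg/mL PHA and given a range of concentrations for 72 h. […] Mean ± SEM of three experiments.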

PBL [18] = assay: Cytotoxicity against human resting PBL cells after 72 hrs by MTT assay; format: cell-based
Method in brief: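 Resting PBLs from healthy donors separated on a Lymphoprep gradient and incubated overnight in RPMI-1640 with 10% FBS. Nonadherent cells resuspended at 5 × 10^5 cells/mL without PHA and exposed to compound for 72 h. Viability read by MTT. […] Three experiments.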

Row | Structure (SMILES) | inhibition (Tubulin (Bos taurus)) | Activity (HeLa [1]) | Activity (HeLa [2]) | Activity (HeLa [3]) | Activity (HeLa [4]) | IC50 [5] | Activity (HeLa [6]) | Activity (HeLa [7]) | IC50 (HUVEC) | IC50 (Tubulin) | IC50 (Jurkat) | Activity (HeLa [8]) | Activity (HeLa [9]) | IC50 (HT-29) | Activity (HeLa [10]) | IC50 (HeLa [11]) | Activity (HeLa [12]) | Activity (HeLa [13]) | Activity (HeLa [14]) | IC50 (A549) | further results
1 | COC(=O)c1oc2cc(OC)ccc2c1Nc1cc(OC)c(OC)c(OC)c1 | 83% | Dose-dependent effect | Active | tde | Active | 0.3 nM | tde | Dose-dependent effect | 750 nM | 1.1 µM | 8 nM | Dose-dependent effect | Active | 3 nM | Dose-dependent effect | 2 nM | >70% | Active | tde | 9 nM | Activity (HeLa [15]): Active; Activity (HeLa [16]): Active; IC50 (PBL [17]): > 10 µM; IC50 (PBL [18]): > 10 µM
2 | CCOC(=O)c1oc2cc(OC)ccc2c1Nc1cc(OC)c(OC)c(OC)c1 | 74% | Dose-dependent effect | Active | tde | Active | 100 nM | tde | Dose-dependent effect | 220 nM | 1.5 µM | 22 nM | Dose-dependent effect | inactive | 17 nM | Dose-dependent effect | 13 nM | >70% | Active | tde | 36 nM | Activity (HeLa [15]): Active; Activity (HeLa [16]): Active; IC50 (PBL [17]): 6.3 µM; IC50 (PBL [18]): > 10 µM
